The list is not random: actives were taken first. Their share in the collection is about 0.6%.
LANA DNA inh: inhibitors of KSHV C-LANA binding to DNA, primary screen, biochemical, fluorescence polarization, FAM-LBS DNA, MBP-C-LANA, single point | Kaposi's sarcoma herpesvirus LANA C-terminal domain (residues 932-1162) DNA binding | inhibition, % at 9 µM | actives 0.078% (n = 340,000);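 active = highest replicate inhibition at or above 60% at 9 µM, even if other replicates fall short; inactive = all replicates below 60% inhibition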;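 also: 0% = neutral control wells and 100% = 4 µM acridine orange control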
Rtt109 Vps75: inhibitors of C. albicans Rtt109/Vps75 HAT, primary screen, biochemical, ThioGlo CoA-SH fluorescence, plate reader | purified Rtt109/Vps75, 4 h | actives 0.16% (n = 330,000) | inhibition, % at 34.9 µM | Histone acetyltransferase RTT109 (Candida albicans (strain SC5314 / ATCC MYA-2876)), …;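 active = inhibition of at least 50% in every replicate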
Target sequence (Q5AAJ8 whole entry, looked up): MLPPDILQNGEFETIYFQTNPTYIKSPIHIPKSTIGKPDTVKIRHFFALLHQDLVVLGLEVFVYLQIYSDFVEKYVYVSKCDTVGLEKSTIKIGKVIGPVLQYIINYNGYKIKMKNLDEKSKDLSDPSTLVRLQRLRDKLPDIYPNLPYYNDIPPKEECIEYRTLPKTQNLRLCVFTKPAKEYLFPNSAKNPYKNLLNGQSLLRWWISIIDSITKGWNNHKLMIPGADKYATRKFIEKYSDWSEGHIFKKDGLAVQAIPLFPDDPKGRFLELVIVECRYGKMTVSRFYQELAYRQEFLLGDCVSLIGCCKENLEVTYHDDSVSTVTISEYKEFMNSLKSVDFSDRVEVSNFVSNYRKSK
DDE Tn6 FP inh: inhibitors of Tn6 peptide binding to fibrin DD(E), primary screen, biochemical, fluorescence polarization, human fibrin, Tn6 probe. Fibrinogen beta chain (Homo sapiens), P02675. Fibrin DD(E) TRITC-Tn6 fluorescence polarization displacement. inhibition, % at 8.3 µM. actives 0.21% (n = 370,000). AID 720509, 2013;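 active = inhibition above a per-campaign cutoff: mean of compounds within control limits plus 3 SD, cut at about 15% in these data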;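 also: 0% = median of all compound wells on the plate and 100% = blocking peptide control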
Tn7 DDE FP: inhibitors of Tn7 peptide binding to fibrin DD(E), primary screen, biochemical, fluorescence polarization, human fibrin, Tn7 probe. FP displacement of FITC-Tn7 peptide from fibrin DD(E); 0% = median of compound wells per plate. inhibition, % at 8.3 µM. actives 0.13% (n = 370,000). AID 720508, 2013;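 active = inhibition above the mean of compounds falling within the control limits plus 3 SD of them, cut at about 14% in these data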;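 also: 0% = plate median of compound wells and 100% = 10 µM Aha-Tn7 peptide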
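System: human fibrin DD(E); quantity: Fibrin-DD(E) at 2 µM final; also added: fluorescent Tn7 probe at 0.1 µM; compound dosing: single nominal test concentration of 8.3 µM per compound; schedule: 10 min preincubation, 3 h with tracer, room temperature; detection: fluorescence polarization of the labelled Tn7 tracer; repeats: one replicate per compound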
Keap1-Nrf2 PPI: Keap1-Nrf2 protein-protein interaction inhibitors, primary screen, biochemical, fluorescence polarization, single point; Kelch-like ECH-associated protein 1 (Homo sapiens), Q14145; inhibition, % at 9.4 µM; Keap1 Kelch-Nrf2 peptide fluorescence polarization, 1536-well; AID 504523, 2011; actives 0.15% (n = 340,000); in the data active = inhibition above about 12%;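 also: human Keap1 Kelch domain with fluorescein labeled Nrf2 9mer peptide probe; 0% = neutral control wells and 100% = peptide positive control; higher means more block of Keap1 binding to Nrf2 peptide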
Tn6 DDE ctr: counter-screen for inhibitors of Tn6 peptide binding to fibrin DD(E) | actives 2% (n = 680) | TRITC-Tn6 fluorescence polarization displacement; 0% = median of compound wells, not DMSO | shares compounds with DDE Tn6 FP inh | inhibition, % at 8.3 µM;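 active = inhibition above the mean of test compounds lying between the control limits plus 3 SD of those, cut at about 14% in these data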;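 also: 0% = median of compound wells and 100% = wells with Aha-Tn7 blocking peptide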
DDE Tn6 confirm: inhibitors of Tn6 peptide binding to fibrin DD(E), confirmation, biochemical, fluorescence polarization, human fibrin, Tn6 probe | shares compounds with DDE Tn6 FP inh | FP displacement of TRITC-Tn6 peptide from DD(E); 0% = per-plate median of test wells | actives 10% (n = 680) | inhibition, % at 8.3 µM;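 active = inhibition above the mean of compounds lying within the control limits plus 3 SD, cut at about 16% in these data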;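 also: 100% = high control wells holding a competing inhibitor peptide at 10 µM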
* hit, by the source's call.

For COc1ccc(/C=C/C(=O)Nc2ccccc2C(N)=O)cc1S(=O)(=O)N1CCOCC1 the results were LANA DNA inh 0, Rtt109 Vps75 16, DDE Tn6 FP inh 9, Tn7 DDE FP 6 and Keap1-Nrf2 PPI -4.
For CC(OC(=O)c1cccc([N+](=O)[O-])c1)C(=O)N1CCc2ccccc21 (stereo unspecified) the results were LANA DNA inh 1, Rtt109 Vps75 -2, DDE Tn6 FP inh 16*, Tn7 DDE FP -12, Keap1-Nrf2 PPI -7, Tn6 DDE ctr 3 and DDE Tn6 confirm 1.
For Cc1ccc(C2NC(=O)c3c(sc4c3CCN(C)C4)N2)s1 (stereo unspecified) the results were LANA DNA inh 5, DDE Tn6 FP inh 18*, Tn7 DDE FP -3, Keap1-Nrf2 PPI -10, Tn6 DDE ctr 11 and DDE Tn6 confirm 6.
For C=CCN(CC#Cc1ccc(OC)cc1)CC=C the results were DDE Tn6 FP inh 3 and Tn7 DDE FP 9.
For O=C(N/N=C/c1sc(=O)[nH]c1-[n+]1ccccc1)c1ccccc1[O-] the results were LANA DNA inh 8, Rtt109 Vps75 6, DDE Tn6 FP inh -3, Tn7 DDE FP -3 and Keap1-Nrf2 PPI 6.
Screening O=C1c2ccccc2CCC12N=NCC2c1ccc(Cl)cc1 (stereo unspecified) returned LANA DNA inh 0, Rtt109 Vps75 4, DDE Tn6 FP inh 17*, Tn7 DDE FP 1, Keap1-Nrf2 PPI -1, Tn6 DDE ctr -5 and DDE Tn6 confirm -11.
Screening CCN1C(=O)CC(N2CCOCC2)C1=O (stereo unspecified) returned LANA DNA inh 0, Rtt109 Vps75 2, DDE Tn6 FP inh 4, Tn7 DDE FP -2 and Keap1-Nrf2 PPI 0.
CC1=CN2C(=N)/C(=C/c3ccc([N+](=O)[O-])o3)C(=O)N=C2S1 was read as LANA DNA inh -3, Rtt109 Vps75 0, DDE Tn6 FP inh 20*, Tn7 DDE FP -5, Keap1-Nrf2 PPI -23, Tn6 DDE ctr -12 and DDE Tn6 confirm -10.
`O=S1(=O)c2ccc(N3CCCC3)cc2Oc2ccccc2CN1Cc1cn(Cc2cccc(F)c2)nn1` gave DDE Tn6 FP inh -3 and Tn7 DDE FP -2.
Screening Cc1ccc(OCc2nnc(SCC(=O)Nc3ccccc3-c3ccccc3)n2Cc2ccco2)cc1 returned DDE Tn6 FP inh -8 and Tn7 DDE FP -7.
For CCC(=O)NC(Nc1sc2c(c1C(=O)OC)CCN(C)C2)(C(F)(F)F)C(F)(F)F the results were LANA DNA inh -4, Rtt109 Vps75 4, DDE Tn6 FP inh 17*, Tn7 DDE FP 2, Keap1-Nrf2 PPI -7, Tn6 DDE ctr 1 and DDE Tn6 confirm 0.
Cc1cccc(NC(=O)C2CCN(S(=O)(=O)c3ccc(Cl)cc3)CC2)n1 was read as LANA DNA inh 0, Rtt109 Vps75 6, DDE Tn6 FP inh 17*, Tn7 DDE FP 6, Keap1-Nrf2 PPI 7, Tn6 DDE ctr -3 and DDE Tn6 confirm -5.
`O=C(CNc1n[nH]c(=O)[nH]c1=O)N/N=C/c1cccnc1` gave LANA DNA inh 0, Rtt109 Vps75 -9, DDE Tn6 FP inh 0, Tn7 DDE FP 0 and Keap1-Nrf2 PPI 6.
Screening COc1ccc(/C=C/C(=O)OCC(=O)NCCCc2ccccc2)cc1OC returned LANA DNA inh 0, Rtt109 Vps75 9, DDE Tn6 FP inh -3, Tn7 DDE FP 4 and Keap1-Nrf2 PPI 0.
Screening CC(C)n1nnnc1C1(C)CCSCC(=O)N1Cc1cccc(C(F)(F)F)c1 (stereo unspecified) returned DDE Tn6 FP inh -5 and Tn7 DDE FP -2.
CCOC(=O)C1CCCN(c2c(NCCc3ccc(C)cc3)c(=O)c2=O)C1 (stereo unspecified) was read as LANA DNA inh -1, Rtt109 Vps75 1, DDE Tn6 FP inh 17*, Tn7 DDE FP 2, Keap1-Nrf2 PPI -6, Tn6 DDE ctr 3 and DDE Tn6 confirm -10.
Screening O=c1[nH]nc(CNc2ccc(O)cc2)c2ccccc12 returned LANA DNA inh 2, Rtt109 Vps75 0, DDE Tn6 FP inh 16*, Tn7 DDE FP 0, Keap1-Nrf2 PPI -8, Tn6 DDE ctr -7 and DDE Tn6 confirm -3.
COc1nc(Oc2ccc(C(=O)OCC(N)=O)cc2)nc(N(C)C)n1 was read as LANA DNA inh 1, Rtt109 Vps75 0, DDE Tn6 FP inh 4, Tn7 DDE FP 3 and Keap1-Nrf2 PPI -2.
CCOC(=O)NC(Nc1sc2c(c1C(=O)OC)CCN(C)C2)(C(F)(F)F)C(F)(F)F was read as LANA DNA inh -2, Rtt109 Vps75 -8, DDE Tn6 FP inh -2, Tn7 DDE FP -3 and Keap1-Nrf2 PPI 2.
`CNNC(=S)Nc1cccc(C(F)(F)F)c1` gave DDE Tn6 FP inh -2 and Tn7 DDE FP -6.
Screening O=[n+]1c2c(n([O-])c3cc(F)c(N4CCCC4)cc31)CCCC2 returned LANA DNA inh 39, Rtt109 Vps75 -8, DDE Tn6 FP inh 12, Tn7 DDE FP 1 and Keap1-Nrf2 PPI -18.
For O=S(=O)(Nc1cccc(-c2cn3cccnc3n2)c1)c1ccc(-c2ccccc2)cc1 the results were LANA DNA inh 1, Rtt109 Vps75 6, DDE Tn6 FP inh 20*, Tn7 DDE FP -3, Keap1-Nrf2 PPI -2, Tn6 DDE ctr 1 and DDE Tn6 confirm -6.
Screening CCCCC1CC(CSC(=N)N)OC1=O (stereo unspecified) returned LANA DNA inh 1, Rtt109 Vps75 -48, DDE Tn6 FP inh 18*, Tn7 DDE FP 6, Keap1-Nrf2 PPI -4, Tn6 DDE ctr 1 and DDE Tn6 confirm -4.
`O=C(COc1ccc2ccccc2c1)NCCc1ccc2c(c1)OCCO2` gave LANA DNA inh 0, Rtt109 Vps75 0, DDE Tn6 FP inh 18*, Tn7 DDE FP -1, Keap1-Nrf2 PPI -1, Tn6 DDE ctr -1 and DDE Tn6 confirm -10.
O=C(CN(Cc1ccco1)S(=O)(=O)c1ccccc1)N/N=C/c1cccc(O)c1 was read as LANA DNA inh -2, Rtt109 Vps75 13, DDE Tn6 FP inh 16*, Tn7 DDE FP 5, Keap1-Nrf2 PPI -3, Tn6 DDE ctr -5 and DDE Tn6 confirm -9.
Cc1cc2cc(CNC(=O)c3ccc(S(=O)(=O)N(C)C)cc3)ccc2n1C was read as LANA DNA inh 1, Rtt109 Vps75 -9, DDE Tn6 FP inh 65*, Tn7 DDE FP -2, Keap1-Nrf2 PPI -3, Tn6 DDE ctr 5 and DDE Tn6 confirm 14.

Compound activity as filed in PubChem.
